Experimental data published in ChEMBL document CHEMBL2176879, “Identification of HIV-1 inhibitors targeting the nucleocapsid protein” (J Med Chem, 2012).
pEC50, pKi: −log10 of the molar value. Active and inactive are the calls of the source.

Assays:
[1] = test system: Human immunodeficiency virus 1; test: Binding affinity to HIV1 NL4-3 N-terminal GST-tagged nucleocapsid protein expressed in Escherichia coli BL21DE3 by resonant waveguide grating-based SRU BIND assay
In short: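 GST-p2-NC (NL4-3, E. coli BL21DE3(pLysS), GSH-purified) immobilized at 5 μM on aldehyde-activated optical biosensor; compounds added at 25 μM in PBS, 1 % DMSO; peak wavelength shift followed over time at room temperature; stoichiometry from expected PWV using ligand/receptor MW ratio and target activity.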

[2] = Inhibition of HIV1 NL4-3 N-terminal GST-tagged nucleocapsid protein interaction to FAM-labeled SL-2 DNA expressed in Escherichia coli BL21DE3 by fluorescence polarisation assay; parameters: species or system Human immunodeficiency virus 1
[3] = test system: Human immunodeficiency virus 1; test: Binding affinity to HIV1 Gag protein assessed as change in melting temperature using SYPRO orange by differential scanning fluorimetry analysis
In short: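 5 μM GST-Gag incubated with 5X SYPRO Orange and 5 μM compound in 5 mM HEPES pH 7.5, 150 mM NaCl; heated 35–94 °C at 1 °C/min. Tm from Boltzmann sigmoid fit; ΔTm of 2 °C taken as hit threshold.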

[4] = test system: Human immunodeficiency virus 1; test: Displacement of FAM-labeled SL-2 from HIV1 NL4-3 N-terminal GST-tagged nucleocapsid protein-FAM-labeled SL-2 complex expressed in Escherichia coli BL21DE3 by EMSA analysis
In short: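 Pre-formed complex of GST-p2-NC with fluorescein-labeled SL-2 DNA (15 μM protein, 0.5 μM DNA in PBS, 10 nM ZnCl2) incubated with compound, resolved by native PAGE; free/bound probe quantified by fluorescence gel scanning.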

SUP-T1 [5] = test: Cytotoxicity against human SupT1 cells at 0.1 uM after 7 days by Trypan Blue dye exclusion analysis; format: cell-based; conditions: sup-t1, 168 h
In short: (§1)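 SupT1 T cells in RPMI1640 with 10 % FBS, 2 mM L-glutamine, 0.1 mM NEAA, 1 mM sodium pyruvate, penicillin/streptomycin, at 37 °C and 5 % CO2. Compounds were dissolved in DMSO and incubated with the cells for several days. Viability was read as dead vs. viable cells by Trypan Blue dye exclusion, counted under a microscope.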

SUP-T1 [6] = test: Cytotoxicity against human SupT1 cells at 30 uM after 6 days by Trypan Blue dye exclusion analysis; format: cell-based; conditions: sup-t1, 144 h; in short: as §1
SUP-T1 [7] = test: Cytotoxicity against human SupT1 cells at 0.1 to 1 uM after 7 days by Trypan Blue dye exclusion analysis; format: cell-based; conditions: sup-t1, 168 h
[8] = test system: Human immunodeficiency virus 1; test: Antiviral activity against HIV1 LAI infected in human CD4+ T cells assessed as reduction of p24 positive T cells at 200 nM treated 3 days before infection measured after 9 days by flow cytometry analysis; format: functional; conditions: Human immunodeficiency virus 1, LAI, T-cell
[9] = test system: Human immunodeficiency virus 1; test: Antiviral activity against HIV1 NL4-3 infected in human HeLa cells assessed as drecrease of p24 antigen level after 2 days by CFAR; format: functional, organism-based; conditions: Human immunodeficiency virus 1, NL4-3, HeLa, 48 h
In short: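 2×10^5 HeLa cells in Opti-MEM given increasing compound concentrations (1 % DMSO controls); after 2 days transiently transfected with 1 μg pNL4-3 plasmid by lipofection. Virus production quantified as p24, expressed relative to DMSO controls; three independent transfections, mean ± s.d.; EC50 derived.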

SUP-T1 [10] = test: Cytotoxicity against human SupT1 cells at 10 uM after 7 days by Trypan Blue dye exclusion analysis; format: cell-based; conditions: sup-t1, 168 h
SUP-T1 [11] = test: Cytotoxicity against human SupT1 cells at 1 uM by Trypan Blue dye exclusion analysis; format: cell-based; conditions: sup-t1, 1 µM; in short: as §1

Row | SMILES | Activity [1] | pKi [2] | ΔTm [3] [°C] | Activity [4] | Activity (SUP-T1 [5]) [%] | Activity (SUP-T1 [6]) [%] | Activity (SUP-T1 [7]) [%] | inhibition at 0.2 µM [8] [%] | pEC50 [9] | Activity (SUP-T1 [10]) [%] | Activity (SUP-T1 [11]) [%]
1 | COc1cccc(/C=C2\SC(=S)C(N)C2=O)c1OC (configuration not stated) | Active | 7.74 | 4.8 | Active | 0 | > 70 | < 3 | 43 | 5.46 | – | –
2 | CCOc1ccc(/C=C(\C)[N+](=O)[O-])cc1OC | Active | 7.85 | 2.2 | Active | 0 | – | < 3 | 50 | 6.49 | > 90 | –
3 | O=C1NC(=S)S/C1=C\c1cc([N+](=O)[O-])ccc1Sc1ccc(C(F)(F)F)cn1 | Active | 7.14 | 2.4 | Active | 0 | – | – | 0 | – | > 90 | > 70
4 | C/C(=C\c1ccc2c(c1)OCO2)[N+](=O)[O-] | Active | 7.66 | 3.4 | Active | 0 | – | – | 18 | – | > 90 | > 70
5 | O=C1ON=C(c2ccccc2)/C1=C/c1ccc2c(c1)OCO2 | Active | 7.70 | 6.3 | Active | 0 | – | – | 33 | – | > 90 | > 70
